ChEMBL document CHEMBL1135506, “Correlations between cytotoxicity and topography of some 2-arylidenebenzocycloalkanones determined by X-ray crystallography” (J Med Chem, 2002)

Legend:
CCRF-CEM = assay: Inhibitory concentration against CEM T-lymphocytes; format: functional, cell-based; details: Homo sapiens
Summary of the method: (§1)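 Murine L1210 lymphoid leukemia cells, human Molt 4/C8 T-lymphocytes and human CEM T-lymphocytes were tested up to a maximum concentration of 500 µM, and the read-out was IC50 (µM).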

[1] = Inhibitory concentration against proliferation of human Molt 4/C8 cells; format: functional, cell-based; details: Molt4/C8; summary of the method: as §1
L1210 [2] = assay: Inhibitory activity against L1210 leukemia cells; format: functional, cell-based; details: Mus musculus; summary of the method: as §1
P388 = assay: Inhibitory activity against Murine P388 cells; format: functional, cell-based; details: Mus musculus
[3] = Partition coefficient (logP); format: physicochemical; details: octanol/water
L1210 [4] = assay: Effect on DNA biosyntheses in leukemia L1210 cells; format: functional, cell-based; details: Mus musculus
Summary of the method: (§2)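 L1210 cells, ~2 × 10⁵ per well, were exposed to a range of concentrations together with 0.25 µCi of [methyl-³H]deoxythymidine (DNA), [5-³H]uridine (RNA) or [3,4-³H]leucine (protein). They were incubated 20 h at 37 °C. Radioactivity in the trichloroacetic acid-insoluble fraction was then counted by liquid scintillation.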

L1210 [5] = assay: Effect on RNA biosyntheses in leukemia L1210 cells; format: functional, cell-based; details: Mus musculus; summary of the method: as §2
L1210 [6] = assay: Effect on proliferation of leukemia L1210 cells; format: functional, cell-based; details: Mus musculus; summary of the method: as §1
L1210 [7] = assay: Effect on protein biosyntheses in leukemia L1210 cells; format: functional, cell-based; details: Mus musculus; summary of the method: as §2

Row | Compound | IC50 (CCRF-CEM) [µM] | IC50 [1] [µM] | IC50 (L1210 [2]) [µM] | IC50 (P388) [µM] | logP [3] | IC50 (L1210 [4]) [µM] | IC50 (L1210 [5]) [µM] | IC50 (L1210 [6]) [µM] | IC50 (L1210 [7]) [µM]
1 | O=C1/C(=C/c2ccccc2[N+](=O)[O-])CCc2ccccc21 | 7.22 | 8.12 | 10.8 | 12.6 |  |  |  |  | 
2 | O=C1/C(=C/c2ccccc2Br)Cc2ccccc21 | 46.8 | 95.4 | 64.2 | > 50 |  |  |  |  | 
3 | O=C1/C(=C/c2ccc(Cl)c(Cl)c2)CCc2ccccc21 | 9.77 | 28.6 | 210 | 13.1 |  |  |  |  | 
4 | COc1ccc(/C=C2\CCc3ccccc3C2=O)c(OC)c1 | 1.88 | 1.69 | 7.98 | 2.61 |  |  |  |  | 
5 | O=C1/C(=C/c2ccc(Cl)cc2Cl)CCc2ccccc21 | 8.73 | 28.4 | 34.4 | 17.2 |  |  |  |  | 
6 | O=C1/C(=C/c2ccccc2F)CCc2ccccc21 | 20.8 | 36 | 22.8 | 21.8 |  |  |  |  | 
7 | Cc1ccccc1/C=C1\CCCc2ccccc2C1=O | 43.2 | 36.2 | 61.2 | 15.2 | 4.92 |  |  |  | 
8 | COc1ccccc1/C=C/C(=O)c1ccccc1 | 8.56 | 8.45 | 64.4 | 15.9 |  |  |  |  | 
9 | O=C1/C(=C/c2ccccc2Cl)CCCc2ccccc21 | 18.4 | 37.1 | 42.3 | 12.7 | 5.04 |  |  |  | 
10 | COc1ccccc1/C=C1\Cc2ccccc2C1=O | 58.2 | 308 | 170 | 28.4 |  | 407 | 292 | 170 | 167
11 | Cc1ccccc1/C=C1\CCc2ccccc2C1=O | 43.2 | 41.4 | 50.2 | 17.7 |  |  |  |  | 
12 | COc1ccc(/C=C2\CCCc3ccccc3C2=O)cc1OC | 28 | > 20 | > 100 | 8.19 | 4.13 |  |  |  | 
13 | O=C1/C(=C/c2ccccc2Br)CCCc2ccccc21 | 32.1 | 38.4 | 37 | 19.8 | 5.04 |  |  |  | 
14 | COc1cccc(/C=C2\Cc3ccccc3C2=O)c1OC | 37.6 | 53 | 214 | 28.7 |  |  |  |  | 
15 | COc1cccc(/C=C2\CCc3ccccc3C2=O)c1OC | 28.7 | 41.3 | 38.2 | 12.3 |  |  |  |  | 
16 | O=C1/C(=C/c2ccc(Cl)cc2Cl)Cc2ccccc21 | > 500 | > 500 | > 500 | > 50 |  |  |  |  | 
17 | O=C(/C=C/c1ccc([N+](=O)[O-])cc1)c1ccccc1 | 13.8 | 8.32 | 59.1 | 7.58 |  |  |  |  | 
18 | O=C(/C=C/c1cccc([N+](=O)[O-])c1)c1ccccc1 | 8.9 | 8.53 | 82.9 | 15.3 |  |  |  |  | 
19 | COc1ccccc1/C=C1\CCCc2ccccc2C1=O | 28.9 | 37.1 | 46.1 | 18 | 4.69 |  |  |  | 
20 | COc1cc(/C=C2\Cc3ccccc3C2=O)cc(OC)c1OC | > 500 | > 500 | > 500 | > 50 |  |  |  |  | 
21 | COc1cc(/C=C2\CCCc3ccccc3C2=O)cc(OC)c1OC | 11.7 | 23.1 | 35.8 | 8.68 | 4.29 |  |  |  | 
22 | O=C1/C(=C/c2ccccc2Cl)Cc2ccccc21 | 57 | 128 | 152 | 26.5 |  |  |  |  | 

Row | Compound | IC50 (CCRF-CEM) [µM] | IC50 [1] [µM] | IC50 (L1210 [2]) [µM] | IC50 (P388) [µM] | logP [3] | IC50 (L1210 [4]) [µM] | IC50 (L1210 [5]) [µM] | IC50 (L1210 [6]) [µM] | IC50 (L1210 [7]) [µM]
23 | COc1ccc(/C=C2\Cc3ccccc3C2=O)cc1OC | 286 | 468 | 264 | 23.9 |  |  |  |  | 
24 | O=C1/C(=C/c2ccc(Cl)cc2Cl)CCCc2ccccc21 | 407 | > 500 | > 500 | 14 | 5.65 |  |  |  | 
25 | O=C1/C(=C/c2ccccc2F)Cc2ccccc21 | 47.1 | 54.2 | 150 | 31.7 |  |  |  |  | 
26 | Cc1ccccc1/C=C1\Cc2ccccc2C1=O | 56.5 | 154 | 208 | 23.9 |  |  |  |  | 
27 | COc1cccc(/C=C/C(=O)c2ccccc2)c1 | 8.55 | 7.94 | 45.1 | 9.75 |  |  |  |  | 
28 | O=C1/C(=C/c2ccccc2F)CCCc2ccccc21 | 28.2 | 42.1 | 60.4 | 13.2 | 4.55 |  |  |  | 
29 | O=C1/C(=C/c2ccccc2Br)CCc2ccccc21 | 25.4 | 36.8 | 33.4 | 19.7 |  |  |  |  | 
30 | COc1ccc(/C=C2\CCc3ccccc3C2=O)cc1OC | 8.56 | 11.6 | 42 | 5.69 |  |  |  |  | 
31 | COc1cccc(/C=C2\CCCc3ccccc3C2=O)c1OC | 142 | > 500 | > 500 | 8.58 | 4.54 |  |  |  | 
32 | O=C1/C(=C/c2ccc(Cl)c(Cl)c2)CCCc2ccccc21 | 11.8 | 18.2 | 45.7 | 12.2 | 5.71 |  |  |  | 
33 | O=C1/C(=C/c2ccccc2[N+](=O)[O-])CCCc2ccccc21 | 16.2 | 40 | 47 | 36.5 | 4.07 |  |  |  | 
34 | O=C1/C(=C/c2ccccc2Cl)CCc2ccccc21 | 8.8 | 29.6 | 30 | 17.5 |  |  |  |  | 
35 | COc1cc(/C=C2\CCc3ccccc3C2=O)cc(OC)c1OC | 7.04 | 8.28 | 31.2 | 6.72 |  |  |  |  | 
36 | COc1ccc(/C=C2\Cc3ccccc3C2=O)c(OC)c1 | 87.1 | 48.5 | 14 | 13 |  |  |  |  | 
37 | O=C1/C(=C/c2ccccc2[N+](=O)[O-])Cc2ccccc21 | 3.53 | 2.54 | 7.61 | 0.74 |  | 14.7 | 11.7 | 7.61 | 17.2
38 | O=C(/C=C/c1ccccc1[N+](=O)[O-])c1ccccc1 | 8.6 | 8.38 | 30.4 | 3.74 |  |  |  |  | 
39 | O=C1/C(=C/c2ccc(Cl)c(Cl)c2)Cc2ccccc21 | 397 | > 500 | > 500 | 25 |  |  |  |  | 
40 | COc1ccccc1/C=C1\CCc2ccccc2C1=O | 12.6 | 31.3 | 40.5 | 17.5 |  |  |  |  | 
41 | COc1ccc(/C=C2\CCCc3ccccc3C2=O)c(OC)c1 | 48.4 | 71.4 | 12.4 | 7.82 | 5.01 |  |  |  | 
42 | N[C@@H](Cc1ccc(N(CCCl)CCCl)cc1)C(=O)O |  |  |  |  |  | > 100 | > 100 |  | 
43 | COc1ccc(/C=C/C(=O)c2ccccc2)cc1 [4-METHOXY CHALCONE] | 33.5 | 30 | 50.4 | 10.6 |  |  |  |  | 
